Results gathered from unrelated publications.
Compare with care: the assays were run in different laboratories.
SCN1A: Sodium channel protein type 1 subunit alpha (SCN1A, Homo sapiens, UniProt P35498)

CC(=O)c1c(C)c2cnc(Nc3ccc(N4CCNCC4)cn3)nc2n(C2CCCC2)c1=O
activity vs control (Cyclin-dependent kinase 5, with p35 (CDK5, Homo sapiens, UniProt Q00535); enzyme activity, inhibitor, ADP detection; 1 µM): 103%

CC12CC3CC(C)(C1)CC(N)(C3)C2
inhibition (SCN1A; ion current, inhibitor, patch clamp; 3 µM): 0.782%

COc1cc(-c2cncc3c2CN(C)Cc2cc(N4CCNCC4)ccc2-3)cc(OC)c1OC
remaining activity (Cyclin-dependent kinase 5, with p25 (CDK5, Homo sapiens, UniProt Q00535); enzyme activity, inhibitor; 1 µM): 109%

C=CC(=O)N1CCC(COCC(=O)N2CCN(c3nc(-c4cnc(N)nc4C(F)F)nc(N4CCOC[C@@H]4C)n3)CC2)CC1
remaining binding (Mitotic checkpoint serine/threonine-protein kinase BUB1 (BUB1, Homo sapiens, UniProt O43683); binding, competition with immobilised ligand; 1 µM): 93%

Cc1cc([C@@H](C)Nc2ccccc2C(=O)O)c2nc(N3CCC(F)(F)CC3)c(C#N)c(=O)n2c1
remaining binding (Focal adhesion kinase 1 (PTK2, Homo sapiens, UniProt Q05397); binding, competition with immobilised ligand; 10 µM): 100%

CC(C)NCC(O)COc1cccc2ccccc12 (stereo not shown)
inhibition (SCN1A; ion current, inhibitor, patch clamp; 3 µM): 2.62%

C[C@H]1O[C@H](O[C@H]2[C@H](O)[C@@H](O)[C@@H](O[C@H]3[C@H](O)[C@@H](O)C(O)O[C@@H]3CO)O[C@@H]2CO)[C@H](O)[C@@H](O)[C@@H]1N[C@H]1C=C(CO)[C@@H](O)[C@H](O)[C@H]1O (stereo partly shown)
inhibition (Alpha-glucosidase MAL12 (MAL12, Saccharomyces cerevisiae S288c, UniProt P53341); enzyme activity, inhibitor, absorbance; 1000 µg/mL): 80.6%

CNC[C@H](O)c1cccc(O)c1
Emax (Alpha-1A adrenergic receptor (ADRA1A, Homo sapiens, UniProt P35348); calcium signal, agonist; COS-7): ~80%

Cc1nnc(SCC2=C(C(=O)O)N3C(=O)[C@@H](NC(=O)Cn4cnnn4)[C@H]3SC2)s1
inhibition (SCN1A; ion current, inhibitor, patch clamp; 10 µM): 4.84%

CNc1ncc2c(/C=C/C(=O)N3CCC(OC)CC3)nn(Cc3cccc(C(F)(F)F)c3)c2n1
remaining activity (Receptor-interacting serine/threonine-protein kinase 2 (RIPK2, Homo sapiens, UniProt O43353); enzyme activity, inhibitor, radiometric; 1 µM): 87%
